The species named for one series is Rattus norvegicus. Nature of the series: Selectivity ratio of IC50 for delta opioid receptor to IC50 for mu opioid receptor in Wistar rat brain membrane. The format is cell membranes. The method, boiled down: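 Wistar rat brain crude membranes incubated 120 min at 25 °C with peptide and 0.5 nM [3H]DAMGO (MOR) or 0.5 nM [3H][Ile5,6]deltorphin-2 (DOR) in 50 mM Tris/HCl pH 7.4 with 5 mM MgCl2, 1 mM EDTA, 100 mM NaCl, bacitracin.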

For series [1], the target named is Delta-type opioid receptor (Rattus norvegicus, UniProt P33533). Nature of the series: Displacement of [3H][Ile5,6]deltorphin-2 from delta opioid receptor in Wistar rat brain membrane. The format is cell membranes. (Displacement assays read how much labelled ligand stays bound in the presence of the test substance.)
Sequence of Delta-type opioid receptor (P33533 whole entry): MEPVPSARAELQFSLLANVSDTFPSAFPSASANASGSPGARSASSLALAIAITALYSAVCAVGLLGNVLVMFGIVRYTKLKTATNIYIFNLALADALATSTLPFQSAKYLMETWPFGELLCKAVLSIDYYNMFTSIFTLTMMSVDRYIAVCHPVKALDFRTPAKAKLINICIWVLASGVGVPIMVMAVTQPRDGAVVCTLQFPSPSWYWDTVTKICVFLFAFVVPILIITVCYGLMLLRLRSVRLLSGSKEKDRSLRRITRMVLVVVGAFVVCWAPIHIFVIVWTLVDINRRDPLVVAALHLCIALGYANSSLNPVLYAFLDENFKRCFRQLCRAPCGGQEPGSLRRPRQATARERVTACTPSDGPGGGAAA
Series [2] addresses Mu-type opioid receptor (Rattus norvegicus, UniProt P33535). Nature of the series: Displacement of [3H]DAMGO from mu opioid receptor in Wistar rat brain membrane. The format is cell membranes.
A short description of series [3]: Stability in rat brain homogenates assessed as degradation half life. It is filed as ADME, tissue-based. Conditions: brain homogenate. The method in brief:
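Pooled rat brain homogenate (in 50 mM Tris-HCl pH 7.4, 10 mg protein/ml aliquot) incubated with 0.5 mM peptide stock at 37 °C for 0-60 min; stopped on ice with 1 M HCl, centrifuged. Remaining peptide peak area regressed as ln(A/A0) versus time for k; t1/2 = ln2/k. Three experiments in duplicate.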

Series [4] deals with Mus musculus. Nature of the series: Antinociceptive activity in Swiss albino CD1 mouse assessed as duration of inhibition of jumping at 3 ng, icv by hot plate test. It is filed as functional. The method in brief:
(§1)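 Male Swiss albino CD1 mice (20-22 g), i.c.v. injection into left ventricle in 0.9% NaCl. Hot plate at 55±0.5 °C; latencies to paw licking, rearing and jumping, cut-off 240 s; saline controls. Time-course readings at 5, 10, 20, 30, 45, 60, 90, 120, 150 and 180 min after dosing; duration of effect recorded.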

The test system of series [5] is Mus musculus. The experiment in a line: Antinociceptive activity in Swiss albino CD1 mouse assessed as inhibition of paw licking at 100 ng, icv by hot plate test. It is filed as functional, organism-based. The method, boiled down:
(§2)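 Male Swiss albino CD1 mice (20-22 g), peptide given i.c.v. into left ventricle in 0.9% NaCl. Placed on 55±0.5 °C hot plate 5 min post-injection; latency to paw licking (also rearing, jumping) versus saline-injected controls; cut-off 240 s. Dose-response curves; mean ± SEM, 10 mice per group.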

Series [6] has as its system Mus musculus. Nature of the series: Antinociceptive activity in Swiss albino CD1 mouse assessed as duration of inhibition of rearing at 3 ng, icv by hot plate test. It is filed as functional. The method, boiled down: as §1
The subject of series [7] is Mus musculus. Nature of the series: Antinociceptive activity in Swiss albino CD1 mouse assessed as duration of inhibition of paw licking at 3 ng, icv by hot plate test. The format is functional. The method, boiled down: as §1
Background: In hot-plate and tail-flick tests a longer latency is read as antinociception.

Series [8] deals with T1, Mu-type opioid receptor (Homo sapiens, UniProt P35372). Nature of the series: Binding affinity to recombinant OPRM1 receptor immobilized on biosensor assessed as dissociation rate constant by BIAcore X system. The method in brief:
(§3)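 Surface plasmon resonance at 37 °C: recombinant OPRM1 protein immobilised on CM5 chip by amine coupling (10 µg/ml in 10 mM sodium acetate, pH 5.0). Peptides at about 0.4 mM in HBS (10 mM HEPES, 150 mM NaCl, 3 mM EDTA, 0.005% P20, pH 7.4) injected 30 s at 20 µl/min; association/dissociation RU fitted for ka and kd.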
(In general: Surface plasmon resonance follows binding to a sensor surface in real time, without labels.)

Series [9] deals with Mus musculus. The experiment in a line: Antinociceptive activity in Swiss albino CD1 mouse assessed as duration of inhibition of rearing at 0.1 ng, icv by hot plate test. It is filed as functional. The method, boiled down:
as §1

Series [10] has as its target T1, Mu-type opioid receptor. The experiment in a line: Binding affinity to recombinant OPRM1 receptor immobilized on biosensor assessed as association rate constant by BIAcore X system. The method in brief: as §3
For series [11], the system named is Mus musculus. Nature of the series: Antinociceptive activity in icv dosed Swiss albino CD1 mouse assessed as inhibition of jumping by hot plate test in presence of MOR antagonist beta-funaltrexamine. The format is functional, organism-based. The method in brief:
(§4)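 CD1 male mice given peptide i.c.v. in 0.9% NaCl with MOR antagonist β-funaltrexamine (1 µg). Hot plate at 55±0.5 °C, 240 s cut-off; latencies to paw licking, rearing and jumping versus controls. Mean ± SEM of 10 mice per group; two-way ANOVA followed by Student-Newman-Keuls test.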

The subject of series [12] is Mus musculus. The experiment in a line: Antinociceptive activity in icv dosed Swiss albino CD1 mouse assessed as inhibition of rearing by hot plate test in presence of MOR antagonist beta-funaltrexamine. It is filed as functional, organism-based. The method, boiled down: as §4
Series [13] has as its system Mus musculus. The experiment in a line: Antinociceptive activity in icv dosed Swiss albino CD1 mouse assessed as inhibition of paw licking by hot plate test. It is filed as functional, organism-based. The method in brief:
as §2

Series [14] has as its system Mus musculus. Nature of the series: Antinociceptive activity in icv dosed Swiss albino CD1 mouse assessed as inhibition of paw licking by hot plate test in presence of MOR antagonist beta-funaltrexamine. It is filed as functional, organism-based. The method, boiled down: as §4
Series [15] has as its system Mus musculus. Nature of the series: Antinociceptive activity in Swiss albino CD1 mouse assessed as duration of inhibition of paw licking at 0.1 ng, icv by hot plate test. The format is functional. The method, boiled down: as §1
In series [16] the test system is Mus musculus. Nature of the series: Antinociceptive activity in iv dosed Swiss albino CD1 mouse assessed as inhibition of paw licking by hot plate test. It is filed as functional, organism-based.
Series [17] concerns Mus musculus. Nature of the series: Antinociceptive activity in Swiss albino CD1 mouse assessed as duration of inhibition of jumping at 0.1 ng, icv by hot plate test. The format is functional. The method, boiled down:
as §1

The test system of series [18] is Mus musculus. The experiment in a line: Antinociceptive activity in Swiss albino CD1 mouse assessed as inhibition of paw licking at 3 ng, icv by hot plate test. The format is functional, organism-based. The method in brief: as §2

Activity calls are given as the source filed them. Square brackets hold non-standard residues; d marks the D form. Peptide text beside a SMILES is read from it. Inp = O=C(O)C1CCNCC1 A value given as a limit tells only on which side of the number the result lay.

T1 sequence (P35372 whole entry): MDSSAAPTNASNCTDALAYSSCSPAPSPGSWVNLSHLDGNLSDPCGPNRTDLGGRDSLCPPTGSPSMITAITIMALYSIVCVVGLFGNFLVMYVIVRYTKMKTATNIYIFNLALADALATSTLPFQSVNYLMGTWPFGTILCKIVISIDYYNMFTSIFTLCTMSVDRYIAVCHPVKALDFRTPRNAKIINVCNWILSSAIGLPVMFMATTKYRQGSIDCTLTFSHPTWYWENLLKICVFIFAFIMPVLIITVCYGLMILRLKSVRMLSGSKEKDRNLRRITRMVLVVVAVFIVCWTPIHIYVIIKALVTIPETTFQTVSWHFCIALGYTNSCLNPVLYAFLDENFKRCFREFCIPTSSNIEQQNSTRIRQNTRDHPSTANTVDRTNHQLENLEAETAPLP
Sequence of Mu-type opioid receptor (Rattus norvegicus, UniProt P33535) (P33535 whole entry): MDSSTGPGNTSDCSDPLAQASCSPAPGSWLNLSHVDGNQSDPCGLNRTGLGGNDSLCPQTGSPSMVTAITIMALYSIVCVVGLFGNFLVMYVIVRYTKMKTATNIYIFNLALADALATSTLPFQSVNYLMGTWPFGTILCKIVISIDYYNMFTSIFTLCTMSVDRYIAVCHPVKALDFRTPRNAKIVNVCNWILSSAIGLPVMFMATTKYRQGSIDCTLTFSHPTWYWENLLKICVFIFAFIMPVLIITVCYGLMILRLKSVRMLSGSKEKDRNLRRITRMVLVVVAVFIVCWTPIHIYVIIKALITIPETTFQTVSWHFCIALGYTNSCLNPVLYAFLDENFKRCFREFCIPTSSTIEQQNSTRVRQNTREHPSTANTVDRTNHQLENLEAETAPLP

Broadly, the IC50 is the concentration at which inhibition is half-maximal. As a reminder, the half-life is the time in which the quantity being followed falls by half. `Cc1cc(O)cc(C)c1C[C@H](N)C(=O)N1CCC[C@@H](C(=O)N[C@@H](Cc2c[nH]c3ccccc23)C(=O)N[C@@H](Cc2ccccc2)C(N)=O)C1`: in the series filed under Rattus norvegicus, the Ratio IC50 was determined as 234. Moreover, the IC50 in series [1] turned out to be 89 nM; on Mu-type opioid receptor [2], 0.38 nM. Also, the half-life in series [3] turned out to be 35.8 min.

`NC(=O)[C@H](Cc1ccccc1)NC(=O)[C@H](Cc1ccccc1)NC(=O)[C@@H]1CCCN1C(=O)[C@@H](N)Cc1ccc(O)cc1` [ENDOMORPHIN 2]: the Activity in the series on Mus musculus [4], with Mus musculus [6] and in the series with Mus musculus [7] was 50 min each time. In addition, the result in the series on Mus musculus [5] was Active. Further, in series [3], the half-life came to 4.8 min.

In the case of `NC(=O)[C@H](Cc1ccccc1)NC(=O)[C@H](Cc1c[nH]c2ccccc12)NC(=O)[C@@H]1CCCN1C(=O)[C@@H](N)Cc1ccc(O)cc1` [ENDOMORPHIN-1], the half-life in [3] worked out at 6.02 min.

For `NC(=O)[C@H](Cc1ccccc1)NC(=O)[C@H](Cc1c[nH]c2ccccc12)NC(=O)[C@@H]1CCCN(C(=O)[C@@H](N)Cc2ccc(O)cc2)C1`, in the series filed under Rattus norvegicus, the Ratio IC50 was greater than 281. Besides, the results for the IC50 (in series [1]; at Mu-type opioid receptor [2]) were greater than 1000 nM and 3.55 nM, respectively. Further, the half-life in series [3] stood at 29.6 min.

Turning to `NC(=O)[C@H](Cc1ccccc1)NC(=O)[C@H](Cc1ccccc1)NC(=O)[C@@H]1CCCN(C(=O)[C@@H](N)Cc2ccc(O)cc2)C1`, on Mu-type opioid receptor [8], the Kd came to 0.55 s⁻¹. Also, the Activity in the series with Mus musculus [9] was 150 min; in the series with Mus musculus [13], “Dose-dependent effect”; in the series on Mus musculus [15] it was 150 min; in the series with Mus musculus [17], 150 min. Moreover, the Ratio IC50 in the series filed under Rattus norvegicus is greater than 1000. Besides, the values for the IC50 (in series [1]; at Mu-type opioid receptor [2]) were greater than 1000 nM and 0.04 nM, respectively. Also, the Ka at Mu-type opioid receptor [10] is 570 M⁻¹ s⁻¹. Besides, the result in the series with Mus musculus [5] was Active. The result in the series on Mus musculus [11], in the series on Mus musculus [12] and in the series on Mus musculus [16] was inactive. The AC50 entry in the series with Mus musculus [14] is reported as “Not Active”. Moreover, the half-life in series [3] came out at 48 min.

Take `NC(=O)[C@H](Cc1ccccc1)NC(=O)[C@H](Cc1c[nH]c2ccccc12)NC(=O)[C@@H]1CCCCN1C(=O)[C@@H](N)Cc1ccc(O)cc1`: in the series filed under Rattus norvegicus, the Ratio IC50 was greater than 49. In addition, the IC50 in series [1] is greater than 1000 nM; on Mu-type opioid receptor [2], 20.4 nM. In addition, the half-life in series [3] was 9.68 min.

For the compound `NC(=O)[C@H](Cc1ccccc1)NC(=O)[C@H](Cc1ccccc1)NC(=O)[C@@H]1CCCCN1C(=O)[C@@H](N)Cc1ccc(O)cc1`, the Ratio IC50 in the series filed under Rattus norvegicus was greater than 12.5. Also, the IC50 in [1] is greater than 1000 nM; on Mu-type opioid receptor [2], 80 nM. In addition, the half-life in series [3] was 6.8 min.

Consider `Cc1cc(O)cc(C)c1C[C@H](N)C(=O)N1CCC[C@@H](C(=O)N[C@@H](Cc2ccccc2)C(=O)N[C@@H](Cc2ccccc2)C(N)=O)C1`, for which, on Mu-type opioid receptor [8], the Kd amounted to 0.29 s⁻¹. Besides, the Activity is greater than 170 min in the series with Mus musculus [9], “Dose-dependent effect” in the series with Mus musculus [13], greater than 170 min with Mus musculus [15] and greater than 170 min with Mus musculus [17]. In addition, in the series filed under Rattus norvegicus, the Ratio IC50 was greater than 1000. The IC50 came to 407 nM in series [1] and 0.035 nM at Mu-type opioid receptor [2]. The Ka on Mu-type opioid receptor [10] is 515 M⁻¹ s⁻¹. Besides, the result with Mus musculus [11], in the series on Mus musculus [12] and with Mus musculus [16] was inactive. Further, the AC50 entry with Mus musculus [14] is listed as “Not Active”. Moreover, the half-life in series [3] stood at 30.9 min. For the same compound, the outcome in the series on Mus musculus [18] was Active.

Consider `NC(=O)[C@H](Cc1ccccc1)NC(=O)[C@H](Cc1c[nH]c2ccccc12)NC(=O)C1CCN(C(=O)[C@@H](N)Cc2ccc(O)cc2)CC1` (H-Y[Inp]WF-NH2), for which the Ratio IC50 in the series listed under Rattus norvegicus is 2.15. Also, the IC50 turned out to be 860 nM in [1] and 401 nM on Mu-type opioid receptor [2]. Besides, the half-life in series [3] stood at 78.5 min.

The values are drawn from ChEMBL document CHEMBL1137770, “Biological activity of endomorphin and [Dmt1]endomorphin analogs with six-membered proline surrogates in position 2” (Bioorg Med Chem, 2009).
